Article PMC4445677 (Journal of the American Chemical Society, 2014)
“Also recorded” adds a separate entry of the source.

Tests used:
[1] = tested on: nuclear extracts from human embryonic kidney (HEK) 293T cells; test: Labeling of ADP-ribosylation protein targets in nuclear extracts; type: biochemical; settings: HEK 293T nuclear extracts; for protein labeling in nuclear extracts, NAD+ analogue alone: endogenous ARTDs only, 5-Et-6-a-NAD+ 250 μM, 6-a-NAD+ 100 μM
Summary of the method: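 Nuclear extracts from human HEK 293T cells are treated with a modified NAD+ analogue (250 μM), either alone or with added KA-ARTD1. Parent 6-a-NAD+ alone on extract serves as the positive control for ADP-ribose detection. Labelled targets are detected by click chemistry with biotin–azide and immunoblot, using a Ponceau S-stained membrane as the loading control.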

KA-ARTD6 = settings: lysine to alanine mutant
KA-ARTD1 = test: Auto-ADP-ribosylation by click conjugation to biotin-azide reporter, KA-ARTD1; type: biochemical, human; settings: NAD+ analogue as substrate; increasing concentrations
KA-ARTD2 = test: Auto-ADP-ribosylation, KA-ARTD2; type: biochemical, human; settings: lysine to alanine mutant
WT-ARTD2 = test: Auto-ADP-ribosylation, WT-ARTD2; type: biochemical, human; settings: up to 250 μM
WT-ARTD6 = settings: up to 250 μM
WT-ARTD1 = test: Auto-ADP-ribosylation by click conjugation to biotin-azide reporter, WT-ARTD1; type: biochemical, human; settings: NAD+ analogue as substrate; up to 250 μM for 5-Et-6-a-NAD+
K903A ARTD1 (KA-ARTD1) = K903A ARTD1 (KA-ARTD1) (Homo sapiens, UniProt P09874, K903A); test: Inhibition of ADP-ribose transfer to Histone H1 using 6-a-NAD+; type: biochemical
[2] = biological target: wild-type ARTD1 (WT-ARTD1) (Homo sapiens, UniProt P09874); test: as above; type: biochemical
Sequence of wild-type ARTD1 (WT-ARTD1) (P09874 whole entry): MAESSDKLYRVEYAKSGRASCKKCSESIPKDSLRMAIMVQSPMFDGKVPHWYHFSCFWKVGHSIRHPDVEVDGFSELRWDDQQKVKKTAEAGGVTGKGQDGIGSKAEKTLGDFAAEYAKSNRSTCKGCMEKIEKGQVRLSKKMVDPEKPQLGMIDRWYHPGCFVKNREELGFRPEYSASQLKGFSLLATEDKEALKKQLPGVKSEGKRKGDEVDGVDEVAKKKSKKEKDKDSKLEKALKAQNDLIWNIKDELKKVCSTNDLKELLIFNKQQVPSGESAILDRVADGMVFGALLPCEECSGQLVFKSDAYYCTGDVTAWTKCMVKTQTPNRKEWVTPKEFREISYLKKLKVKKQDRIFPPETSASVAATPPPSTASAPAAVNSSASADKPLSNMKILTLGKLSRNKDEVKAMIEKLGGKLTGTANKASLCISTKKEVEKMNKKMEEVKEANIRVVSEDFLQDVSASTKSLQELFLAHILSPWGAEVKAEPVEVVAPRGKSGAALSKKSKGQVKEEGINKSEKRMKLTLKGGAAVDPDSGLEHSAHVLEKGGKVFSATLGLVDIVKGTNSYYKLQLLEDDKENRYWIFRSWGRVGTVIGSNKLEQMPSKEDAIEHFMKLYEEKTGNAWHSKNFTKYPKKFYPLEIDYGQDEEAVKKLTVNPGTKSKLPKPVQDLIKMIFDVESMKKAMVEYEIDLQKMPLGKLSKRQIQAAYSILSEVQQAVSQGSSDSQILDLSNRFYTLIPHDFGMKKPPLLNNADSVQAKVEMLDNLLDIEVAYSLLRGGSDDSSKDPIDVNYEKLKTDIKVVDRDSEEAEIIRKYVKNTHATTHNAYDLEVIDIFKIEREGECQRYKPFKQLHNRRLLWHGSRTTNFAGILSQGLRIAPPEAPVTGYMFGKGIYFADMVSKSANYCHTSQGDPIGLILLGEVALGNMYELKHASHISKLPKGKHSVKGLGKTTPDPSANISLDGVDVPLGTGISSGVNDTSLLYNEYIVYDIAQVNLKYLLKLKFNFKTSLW

Sequence of K903A ARTD1 (KA-ARTD1) (P09874 whole entry K903A): as the sequence (P09874 whole entry) above, with K903A counted along it

| IC50 (K903A ARTD1 (KA-ARTD1)) [µM] | selectivity for KA-ARTD1 over WT-ARTD1 (K903A ARTD1 (KA-ARTD1); ratio of IC50 values WT-ARTD1 / KA-ARTD1) [fold] | IC50 [2] [µM] | Compound | protein labeling in nuclear extracts in the presence of KA-ARTD1 ([1]; 250 μM plus KA-ARTD1) | protein labeling in nuclear extracts, NAD+ analogue alone [1] | modification of KA-ARTD6 (KA-ARTD6) | auto-ADPr (modification) of KA-ARTD1 (KA-ARTD1) | modification of KA-ARTD2 (KA-ARTD2) | modification of WT-ARTD2 (WT-ARTD2) | modification of WT-ARTD6 (WT-ARTD6) | auto-ADPr (modification) of WT-ARTD1 (WT-ARTD1) |
| --- | --- | --- | --- | --- | --- | --- | --- | --- | --- | --- | --- |
| – | – | – | 5-Et-6-a-NAD^+ | extensive labeling | no labeling was detected | conferred sensitivity | only mono-ADPr of KA-ARTD1; also recorded: resulted in auto-ADPr of KA-ARTD1 | conferred sensitivity | no modification | no modification | no modification of WT-ARTD1 was detected |
| – | – | – | 6-alkyne-NAD^+ [6-a-NAD^+, reference compound] | – | labeling of several proteins | – | only mono-ADPr of KA-ARTD1 | – | – | – | extensive poly-ADPr of WT-ARTD1 |
| 165 ± 11 | 14 | 2360 ± 368 | CCc1cncc(C(N)=O)c1 [5-ethyl-nicotinamide] | – | – | – | – | – | – | – | – |
